{"source": "ChEMBL document CHEMBL4825662", "about": "(J Med Chem, 2021)", "key": {"[1]": {"system": "Human orthopneumovirus", "assay": "Antiviral activity against Respiratory syncytial virus A Memphis 37b infected in human assessed as reduction in mean AUC of viral load at 200 mg administered twice daily administered for 5 days by RT-qPCR analysis", "assay_type": "functional", "set-up": "scale not given: the % may be the effect or the level left", "conditions": "time 5 day", "outline": "(§1)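 Healthy adult volunteers aged 18–45 with low serum pre-existing RSV-specific antibodies were challenged on day zero with about 4 log10 PFU of RSV-A Memphis 37b. Subjects were randomized into 3 equal groups: 200 mg, 350 mg or placebo twice daily for 5 days, begun after infection was confirmed. Viral load in nasal wash was measured by RT-qPCR or by cell-based infectivity assay, and AUC was compared with placebo.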"}, "[2]": {"assay": "Cmax in Sprague-Dawley rat at 5 mg/kg, po administered via gavage measured after 0.02 to 24 hrs by tandem liquid chromatography/mass spectrometry", "assay_type": "ADME, organism-based", "set-up": "route oral, dose 5 mg/kg, time upper 24 hrs, time lower 0.02 hrs", "conditions": "in vivo", "outline": "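Male Sprague–Dawley rats weighing 200–250 g, 3 per route, were used. The i.v. bolus was 1 mg/kg at 1 mg/mL in 40:60 dimethylacetamide/saline. Oral gavage doses were 5 or 10 mg/kg at 5 mg/mL in 1% methyl cellulose with 0.1% Tween 80. Heparinized blood was taken at 0.02–24 h (ten time points). Plasma was analyzed by LC-MS/MS after acetonitrile precipitation.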"}, "[3]": {"assay": "Half life in Sprague-Dawley rat at 50 mg/kg, po measured after 0.02 to 24 hrs by UHPLC-TOF method", "conditions": "in vivo"}, "[4]": {"assay": "Half life in rat hepatocytes at 3 uM measured up to 60 mins by LC-MS/MS analysis", "assay_type": "ADME, cell-based, Hepatocyte"}, "[5]": {"assay": "Oral bioavailability in Sprague-Dawley rat at 50 mg/kg administered via gavage measured after 0.02 to 24 hrs by tandem liquid chromatography/mass spectrometry", "assay_type": "ADME, organism-based", "conditions": "in vivo, time 0.02-24 hrs"}, "[6]": {"system": "Salmonella typhimurium", "assay": "Genotoxicity in Salmonella typhimurium by Ames test", "assay_type": "functional, organism-based", "conditions": "Salmonella enterica subsp. enterica serovar Typhimurium"}, "[7]": {"assay": "Thermodynamic solubility in PBS at 1 to 100 uM at pH 7.4 by HPLC-UV method", "assay_type": "physicochemical", "conditions": "dose 1-100 µM, read-out: Therm_solubility"}, "[8]": {"assay": "Protein binding in human plasma assessed as unbound fraction at 5 uM by LC-MS/MS analysis based equilibrium dialysis method", "assay_type": "ADME, cell-free"}, "[9]": {"system": "Respiratory syncytial virus", "assay": "Antiviral activity against Respiratory syncytial virus Memphis 37b infected in human HEp2 cells treated over 10 serial passages by plaque assay", "assay_type": "functional, organism-based", "conditions": "HEp-2"}, "[10]": {"assay": "Cmax in Sprague-Dawley rat at 50 mg/kg, po measured after 0.02 to 24 hrs by UHPLC-TOF method", "assay_type": "ADME, organism-based", "set-up": "route oral, dose 50 mg/kg, time 0.02-24 hrs", "conditions": "in vivo"}, "[11]": {"assay": "Volume of distribution at steady state in Beagle dog at 0.3 mg/kg, iv measured after 0.03 to 24 hrs by UHPLC-TOF method", "assay_type": "ADME, organism-based, Canis lupus familiaris", "conditions": "in vivo, time 0.03-24 hrs, read-out: Vdss", "outline": "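Dogs examined by a veterinary surgeon before each session, fed 2 h post-dose, water ad libitum, dosed as amorphous-solid suspension. Serial blood into heparinized tubes, centrifuged at 4 °C for 10 min at 3000g; plasma snap-frozen at −20 °C. IV sampling 2 min–24 h, oral 15 min–24 h. Plasma analysed by UHPLC-quadrupole-TOF MS.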"}, "[12]": {"assay": "Intrinsic clearance in Beagle dog hepatocytes at 3 uM assessed per million cells measured up to 60 mins by LC-MS/MS analysis", "assay_type": "ADME, cell-based, Canis lupus familiaris, Hepatocyte", "conditions": "read-out: CLH"}, "[13]": {"assay": "Intrinsic clearance in human hepatocytes at 3 uM assessed per million cells measured up to 60 mins by LC-MS/MS analysis", "assay_type": "ADME, cell-based, Hepatocyte", "conditions": "read-out: CLH"}, "[14]": {"system": "Human orthopneumovirus", "assay": "Antiviral activity against Respiratory syncytial virus A Memphis 37b infected in human assessed as reduction in mean AUC of viral load at 350 mg administered twice daily administered for 5 days by cell-based infectivity assay", "assay_type": "functional", "set-up": "scale not given: the % may be the effect or the level left", "conditions": "time 5 day", "outline": "as §1"}, "[15]": {"assay": "Intrinsic clearance in Sprague-Dawley rat liver microsomes preincubated followed by NADPH addition and measured up to 45 mins by LC-MS/MS analysis", "assay_type": "ADME, Microsome"}, "[16]": {"assay": "Apparent permeability across apical to basolateral side in MDCK-MDR1 cells at 10 uM measured at 60 mins by LC-MS/MS analysis", "assay_type": "ADME, cell-based, Canis lupus familiaris", "conditions": "dog, MDCK-MDR1"}, "[17]": {"assay": "Induction of adverse effect in human infected with Respiratory syncytial virus A Memphis 37b assessed as nausea at 200 to 350 mg administered twice daily administered for 5 days", "conditions": "in vivo, 120 h, dose 200-350 mg, time 5 day", "outline": "(§2)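 Challenge study in healthy adults aged 18–45 inoculated with about 4 log10 PFU of RSV-A Memphis 37b. Dosing was 200 or 350 mg twice daily for 5 days after infection was confirmed. Adverse events were monitored daily. ECG, physical examination and urinalysis were done at prespecified time points.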"}, "[18]": {"assay": "Oral bioavailability in Sprague-Dawley rat at 10 mg/kg administered via gavage measured after 0.02 to 24 hrs by tandem liquid chromatography/mass spectrometry", "assay_type": "ADME, organism-based", "conditions": "in vivo, time 0.02-24 hrs", "outline": "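Male Sprague–Dawley rats (200–250 g), 3 per route. IV bolus at 1 mg/kg, 1 mg/mL in 40:60 dimethylacetamide/saline; oral gavage at 5 or 10 mg/kg, 5 mg/mL in 1% methyl cellulose, 0.1% Tween 80 in water. Serial blood at 0.02–24 h (ten points) into heparin, spun at 4 °C, plasma frozen; acetonitrile protein precipitation, ESI LC-MS/MS with matrix curve and internal standards.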"}, "[19]": {"assay": "Clearance in Beagle dog at 0.3 mg/kg, iv measured after 0.03 to 24 hrs by UHPLC-TOF method", "assay_type": "ADME, organism-based, Canis lupus familiaris", "conditions": "in vivo, time 0.03-24 hrs"}, "[20]": {"assay": "Cardiotoxicity in guinea pig assessed as effect on QT interval", "assay_type": "toxicity, Cavia porcellus"}, "[21]": {"system": "Respiratory syncytial virus", "assay": "Antiviral activity against Respiratory syncytial virus Memphis 37b infected in human HEp2 cells by plaque assay", "assay_type": "functional, organism-based", "conditions": "HEp-2"}, "[22]": {"assay": "Cmax in CD1 mouse at 10 mg/kg, po measured after 0.083 to 24 hrs by UHPLC-TOF method", "assay_type": "ADME, organism-based", "set-up": "route oral, time 0.083-24 hrs, dose 10 mg/kg", "conditions": "in vivo"}, "[23]": {"assay": "Induction of adverse effect in human infected with Respiratory syncytial virus A Memphis 37b assessed as diarrhea at 200 to 350 mg administered twice daily administered for 5 days", "conditions": "in vivo, 120 h, dose 200-350 mg, time 5 day", "outline": "as §2"}, "[24]": {"system": "Human orthopneumovirus", "assay": "Antiviral activity against Respiratory syncytial virus A Memphis 37b infected in human assessed as reduction in mean AUC of viral load at 350 mg administered twice daily administered for 5 days by RT-qPCR analysis", "assay_type": "functional", "set-up": "scale not given: the % may be the effect or the level left", "conditions": "time 5 day", "outline": "as §1"}, "[25]": {"system": "Respiratory syncytial virus", "assay": "Antiviral activity against Respiratory syncytial virus infected in human airway epithelial cells assessed as reduction in RSV titer at 10 nM preincubated for 2 hrs followed by viral infection and measured after 8 day post infection by luminescence assay relative to control", "assay_type": "functional, HAE", "outline": "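Primary HAE cells were differentiated for 61 days on type IV collagen-coated trans-well inserts (n = 3 cultures). Compound at 10 nM was given basolaterally for 2 h before apical inoculation with 4 × 10⁵ pfu of luciferase-expressing recombinant RSV. Apical virus titer was read by luminescence on days 7 and 8 post-infection and compared with untreated controls. Data are mean SD.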"}, "[26]": {"assay": "Half life in Beagle dog hepatocytes at 3 uM assessed per million cells measured up to 60 mins by LC-MS/MS analysis", "assay_type": "ADME, cell-based, Canis lupus familiaris, Hepatocyte"}, "[27]": {"assay": "Clearance in Sprague-Dawley rat at 50 mg/kg, po measured after 0.25 to 24 hrs by UHPLC-TOF method", "assay_type": "ADME, organism-based", "conditions": "in vivo, time 0.25-24 hrs"}}, "note": "pEC50: −log10 of the molar value."}
{"smiles": "NCc1ccc2c(c1)nc(CN1C(=O)C3(CC3)c3ccc(F)cc31)n2CCCC(F)(F)F", "note": "[SISUNATOVIR]", "values": [{"measurement": "Activity", "setting": "[1]", "value": 55.25, "unit": "%"}, {"measurement": "Cmax", "setting": "[2]", "value": 74.2, "unit": "ng/mL"}, {"measurement": "half-life", "setting": "[3]", "value": 5.9, "unit": "h"}, {"measurement": "half-life at 3 µM", "setting": "[4]", "value": 1.55, "unit": "h"}, {"measurement": "bioavailability", "setting": "[5]", "value": 132, "unit": "%"}, {"measurement": "Activity", "setting": "[6]", "value": "Not toxic"}, {"measurement": "solubility thermodynamic", "setting": "[7]", "value": 417, "unit": "µM"}, {"measurement": "fraction unbound at 5 µM", "setting": "[8]", "value": 0.67}, {"measurement": "pEC50", "setting": "[9]", "value": 7.05}, {"measurement": "Cmax", "setting": "[10]", "value": 475, "unit": "ng/mL"}, {"measurement": "Vd", "setting": "[11]", "value": 17.6, "unit": "L/kg"}, {"measurement": "hepatocyte CLint at 3 µM", "setting": "[12]", "value": 2.4, "unit": "µL/min/1e6 cells"}, {"measurement": "hepatocyte CLint at 3 µM", "setting": "[13]", "value": 6.58, "unit": "µL/min/1e6 cells"}, {"measurement": "Activity", "setting": "[14]", "value": 68.6, "unit": "%"}, {"measurement": "Microsomal intrinsic clearance", "setting": "[15]", "value": 17, "unit": "µL/min"}, {"measurement": "Papp A→B at 1 h, 10 µM", "setting": "[16]", "value": 0.5, "unit": "×10⁻⁶ cm/s"}, {"measurement": "Activity", "setting": "[17]", "value": "Toxic"}, {"measurement": "bioavailability", "setting": "[18]", "value": 102, "unit": "%"}, {"measurement": "clearance", "setting": "[19]", "value": 17.8, "unit": "mL/min/kg"}, {"measurement": "Activity", "setting": "[20]", "value": "Toxic"}, {"measurement": "pEC50", "setting": "[21]", "value": 8.93}, {"measurement": "Cmax", "setting": "[22]", "value": 224, "unit": "ng/mL"}, {"measurement": "Activity", "setting": "[23]", "value": "Toxic"}, {"measurement": "Activity", "setting": "[24]", "value": 63.05, "unit": "%"}, {"measurement": "log(activity)", "setting": "[25]", "value": 2.35}, {"measurement": "half-life at 3 µM", "setting": "[26]", "value": 9.67, "unit": "h"}, {"measurement": "CL/F", "setting": "[27]", "value": 164, "unit": "mL/min/kg"}]}
